We go through six compounds from ChEMBL document CHEMBL1124098, “N-terminal requirements of small peptide anticoagulants based on hirudin54-65” (J Med Chem, 1988).

Starred links: 1 amine or outer side, 2 acyl side, 3 side chain; linkers in the order of their positions; H or OH if unused. Non-standard residues stand in square brackets, D forms with d. Residues, ends and D or L forms follow the SMILES beside them. *: point of attachment. Hydrocinnamoyl = O=C(CCc1ccccc1)*; Phg = N[C@H](C(=O)O)c1ccccc1; Suc = O=C(CCC(=O)[*:2])[*:1]; X1 = O=C(/C=C/c1ccccc1)*; Bz = O=C(c1ccccc1)*

The nature of this test: In vitro Inhibition of fibrin clot formation relative to a blank control after thrombin addition to plasma in human. Type of test: functional, cell-free. The procedure, abridged: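 Fasted donor human plasma collected in 0.1% EDTA (final), filter-sterilized, stored at -20 °C. Bovine thrombin (0.2 pmol) preincubated with peptide 10 min at 24 °C. Then 1:10 diluted plasma in NaCl/sodium phosphate was added. Buffer pH 7.4 with 0.1% BSA.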
In the case of `CC[C@H](C)[C@H](NC(=O)[C@H](CCC(=O)O)NC(=O)[C@H](CCC(=O)O)NC(=O)[C@H](Cc1ccccc1)NC(=O)CCC(=O)O)C(=O)N1CCC[C@H]1C(=O)N[C@@H](CCC(=O)O)C(=O)N[C@@H](CCC(=O)O)C(=O)N[C@@H](Cc1ccc(O)cc1)C(=O)N[C@@H](CC(C)C)C(=O)N[C@@H](CCC(N)=O)C(=O)O` (Suc-FEEIPEEYLQ-OH), the half-inhibitory concentration (IC50) (usually the midpoint of a concentration-inhibition curve) turned out to be 1.7 µM. H-FEEIPEEYLQ-OH had an IC50 of 34 µM. For `CC[C@H](C)[C@H](NC(=O)[C@H](CCC(=O)O)NC(=O)[C@H](CCC(=O)O)NC(=O)/C=C/c1ccccc1)C(=O)N1CCC[C@H]1C(=O)N[C@@H](CCC(=O)O)C(=O)N[C@@H](CCC(=O)O)C(=O)N[C@@H](Cc1ccc(O)cc1)C(=O)N[C@@H](CC(C)C)C(N)=O` (X1-EEIPEEYL-NH2) the value was more than 250 µM.

Compound `CC[C@H](C)[C@H](NC(=O)[C@H](CCC(=O)O)NC(=O)[C@H](CCC(=O)O)NC(=O)c1ccccc1)C(=O)N1CCC[C@H]1C(=O)N[C@@H](CCC(=O)O)C(=O)N[C@@H](CCC(=O)O)C(=O)N[C@@H](Cc1ccc(O)cc1)C(=O)N[C@@H](CC(C)C)C(N)=O` (Bz-EEIPEEYL-NH2) showed an IC50 of more than 250 µM. For `CC[C@H](C)[C@H](NC(=O)[C@H](CCC(=O)O)NC(=O)[C@H](CCC(=O)O)NC(=O)CCc1ccccc1)C(=O)N1CCC[C@H]1C(=O)N[C@@H](CCC(=O)O)C(=O)N[C@@H](CCC(=O)O)C(=O)N[C@@H](Cc1ccc(O)cc1)C(=O)N[C@@H](CC(C)C)C(N)=O` (Hydrocinnamoyl-EEIPEEYL-NH2) the value was more than 250 µM; for `CC[C@H](C)[C@H](NC(=O)[C@H](CCC(=O)O)NC(=O)[C@H](CCC(=O)O)NC(=O)[C@@H](NC(=O)[C@H](CC(=O)O)NC(=O)CN)c1ccccc1)C(=O)N1CCC[C@H]1C(=O)N[C@@H](CCC(=O)O)C(=O)N[C@@H](CCC(=O)O)C(=O)N[C@@H](Cc1ccc(O)cc1)C(=O)N[C@@H](CC(C)C)C(=O)N[C@@H](CCC(N)=O)C(=O)O` (H-GD[Phg]EEIPEEYLQ-OH), more than 250 µM.
